Results reported in ChEMBL document CHEMBL3627681, “Synthesis and biological evaluation of 1,3-diaryl pyrazole derivatives as potential antibacterial and anti-inflammatory agents” (2015).
Values after ≈ are worked out from the molar mass of the structure shown.

The compounds below were run on Staphylococcus aureus (assay: Antibacterial activity against quinolone-resistant Staphylococcus aureus CCARM 3519 after 24 hrs by two-fold serial dilution method). Conditions: CCARM 3519, 24 h.
Format: functional
In short: (§1)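 Broth microdilution in Mueller-Hinton broth. Bacteria grown to mid-log phase, diluted 1000-fold, and inoculated at 10⁵ CFU/mL. Test compounds in DMSO, final DMSO not above 0.05%, final concentrations 64-0.5 µg/mL. Incubation 24 h at 37 °C, growth read as absorbance at 650 nm. MIC taken as the lowest concentration giving complete growth inhibition. Run three times.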

| Structure (SMILES) | MIC |
| --- | --- |
| N=C(N)N/N=C/c1cn(-c2ccc([N+](=O)[O-])cc2[N+](=O)[O-])nc1-c1ccc(F)cc1 | 4 µg/mL (≈ 9.7 µM) |
| Cc1cccc(-c2nn(-c3ccc([N+](=O)[O-])cc3[N+](=O)[O-])cc2/C=N/NC(=N)N)c1 | 4 µg/mL (≈ 9.79 µM) |
| COc1cccc(-c2nn(-c3ccc([N+](=O)[O-])cc3[N+](=O)[O-])cc2/C=N/NC(=N)N)c1 | 4 µg/mL (≈ 9.43 µM) |

Each compound was assayed on Mus musculus (assay: Antiinflammatory activity in mouse assessed as inhibition of xylene-induced ear edema at 50 mg/kg, ip administered 30 mins before xylene challenge relative to control). Conditions: not given.
Format: functional
In short: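 Mice received compound freshly dissolved in DMSO, 50 mg/kg ip at 0.05 mL/20 g body weight; vehicle controls got DMSO alone. After 30 min, 20 µL xylene was applied to the right ear. After a further 30 min, 7 mm plugs were cut from treated and untreated ears and edema taken as their weight difference. Result is % edema reduction versus vehicle controls.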

| Structure (SMILES) | inhibition in vivo at 50 mg/kg |
| --- | --- |
| N=C(N)N/N=C/c1cn(-c2ccc([N+](=O)[O-])cc2[N+](=O)[O-])nc1-c1ccc(F)cc1 | 61.9% |
| Cc1cccc(-c2nn(-c3ccc([N+](=O)[O-])cc3[N+](=O)[O-])cc2/C=N/NC(=N)N)c1 | 76.9% |
| COc1cccc(-c2nn(-c3ccc([N+](=O)[O-])cc3[N+](=O)[O-])cc2/C=N/NC(=N)N)c1 | 67.3% |

These compounds were tested on Staphylococcus aureus (assay: Antibacterial activity against methicillin-resistant Staphylococcus aureus CCARM 3506 after 24 hrs by two-fold serial dilution method). Conditions: CCARM 3506, 24 h.
Format: functional
In short: as §1

| Structure (SMILES) | MIC |
| --- | --- |
| N=C(N)N/N=C/c1cn(-c2ccc([N+](=O)[O-])cc2[N+](=O)[O-])nc1-c1ccc(F)cc1 | 4 µg/mL (≈ 9.7 µM) |
| Cc1cccc(-c2nn(-c3ccc([N+](=O)[O-])cc3[N+](=O)[O-])cc2/C=N/NC(=N)N)c1 | 2 µg/mL (≈ 4.9 µM) |
| COc1cccc(-c2nn(-c3ccc([N+](=O)[O-])cc3[N+](=O)[O-])cc2/C=N/NC(=N)N)c1 | 2 µg/mL (≈ 4.71 µM) |

These compounds were tested on Staphylococcus aureus (assay: Antibacterial activity against Staphylococcus aureus 209 after 24 hrs by two-fold serial dilution method). Conditions: Staphylococcus aureus, 209, 24 h.
Format: functional
In short: as §1

| Structure (SMILES) | MIC |
| --- | --- |
| N=C(N)N/N=C/c1cn(-c2ccc([N+](=O)[O-])cc2[N+](=O)[O-])nc1-c1ccc(F)cc1 | 4 µg/mL (≈ 9.7 µM) |
| Cc1cccc(-c2nn(-c3ccc([N+](=O)[O-])cc3[N+](=O)[O-])cc2/C=N/NC(=N)N)c1 | 2 µg/mL (≈ 4.9 µM) |
| COc1cccc(-c2nn(-c3ccc([N+](=O)[O-])cc3[N+](=O)[O-])cc2/C=N/NC(=N)N)c1 | 4 µg/mL (≈ 9.43 µM) |

Each compound was assayed on Pseudomonas aeruginosa (assay: Antibacterial activity against Pseudomonas aeruginosa 2004 after 24 hrs by two-fold serial dilution method). Conditions: Pseudomonas aeruginosa, 2004, 24 h.
Format: functional
In short: (§2)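 Broth microdilution in Mueller-Hinton broth over final concentrations of 64–0.5. Bacteria were grown to mid-log phase and diluted 1000-fold, then inoculated at 10⁵ CFU/mL. Compounds were dissolved in DMSO, with final DMSO at most 0.05%. Plates were incubated 24 h at 37 °C and growth read as absorbance at 650 nm. MIC is the concentration giving complete growth inhibition. Three independent runs.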

| Structure (SMILES) | MIC |
| --- | --- |
| N=C(N)N/N=C/c1cn(-c2ccc([N+](=O)[O-])cc2[N+](=O)[O-])nc1-c1ccc(F)cc1 | > 64 µg/mL |
| Cc1cccc(-c2nn(-c3ccc([N+](=O)[O-])cc3[N+](=O)[O-])cc2/C=N/NC(=N)N)c1 | > 64 µg/mL |
| COc1cccc(-c2nn(-c3ccc([N+](=O)[O-])cc3[N+](=O)[O-])cc2/C=N/NC(=N)N)c1 | > 64 µg/mL |

The compounds below were run on Staphylococcus aureus (assay: Antibacterial activity against methicillin-resistant Staphylococcus aureus CCARM 3167 after 24 hrs by two-fold serial dilution method). Conditions: CCARM 3167, 24 h.
Format: functional
In short: as §1

| Structure (SMILES) | MIC |
| --- | --- |
| N=C(N)N/N=C/c1cn(-c2ccc([N+](=O)[O-])cc2[N+](=O)[O-])nc1-c1ccc(F)cc1 | 4 µg/mL (≈ 9.7 µM) |
| Cc1cccc(-c2nn(-c3ccc([N+](=O)[O-])cc3[N+](=O)[O-])cc2/C=N/NC(=N)N)c1 | 2 µg/mL (≈ 4.9 µM) |
| COc1cccc(-c2nn(-c3ccc([N+](=O)[O-])cc3[N+](=O)[O-])cc2/C=N/NC(=N)N)c1 | 4 µg/mL (≈ 9.43 µM) |

These compounds were tested on Escherichia coli (assay: Antibacterial activity against Escherichia coli CCARM 1356 after 24 hrs by two-fold serial dilution method). Conditions: CCARM 1356, 24 h.
Format: functional
In short: as §2

| Structure (SMILES) | MIC |
| --- | --- |
| N=C(N)N/N=C/c1cn(-c2ccc([N+](=O)[O-])cc2[N+](=O)[O-])nc1-c1ccc(F)cc1 | 8 µg/mL (≈ 19.4 µM) |
| Cc1cccc(-c2nn(-c3ccc([N+](=O)[O-])cc3[N+](=O)[O-])cc2/C=N/NC(=N)N)c1 | 8 µg/mL (≈ 19.6 µM) |
| COc1cccc(-c2nn(-c3ccc([N+](=O)[O-])cc3[N+](=O)[O-])cc2/C=N/NC(=N)N)c1 | 8 µg/mL (≈ 18.9 µM) |

Each compound was assayed on Staphylococcus aureus (assay: Antibacterial activity against Staphylococcus aureus RN4220 after 24 hrs by two-fold serial dilution method). Conditions: RN4220, 24 h.
Format: functional
In short: as §1

| Structure (SMILES) | MIC |
| --- | --- |
| N=C(N)N/N=C/c1cn(-c2ccc([N+](=O)[O-])cc2[N+](=O)[O-])nc1-c1ccc(F)cc1 | 4 µg/mL (≈ 9.7 µM) |
| Cc1cccc(-c2nn(-c3ccc([N+](=O)[O-])cc3[N+](=O)[O-])cc2/C=N/NC(=N)N)c1 | 2 µg/mL (≈ 4.9 µM) |
| COc1cccc(-c2nn(-c3ccc([N+](=O)[O-])cc3[N+](=O)[O-])cc2/C=N/NC(=N)N)c1 | 4 µg/mL (≈ 9.43 µM) |

The compounds below were run on Staphylococcus aureus (assay: Antibacterial activity against quinolone-resistant Staphylococcus aureus CCARM 3505 after 24 hrs by two-fold serial dilution method). Conditions: CCARM 3505, 24 h.
Format: functional
In short: as §1

| Structure (SMILES) | MIC |
| --- | --- |
| N=C(N)N/N=C/c1cn(-c2ccc([N+](=O)[O-])cc2[N+](=O)[O-])nc1-c1ccc(F)cc1 | 4 µg/mL (≈ 9.7 µM) |
| Cc1cccc(-c2nn(-c3ccc([N+](=O)[O-])cc3[N+](=O)[O-])cc2/C=N/NC(=N)N)c1 | 2 µg/mL (≈ 4.9 µM) |
| COc1cccc(-c2nn(-c3ccc([N+](=O)[O-])cc3[N+](=O)[O-])cc2/C=N/NC(=N)N)c1 | 4 µg/mL (≈ 9.43 µM) |

These compounds were tested on Streptococcus mutans (assay: Antibacterial activity against Streptococcus mutans 3065 after 24 hrs by two-fold serial dilution method). Conditions: Streptococcus mutans, 3065, 24 h.
Format: functional
In short: as §2

| Structure (SMILES) | MIC |
| --- | --- |
| N=C(N)N/N=C/c1cn(-c2ccc([N+](=O)[O-])cc2[N+](=O)[O-])nc1-c1ccc(F)cc1 | 8 µg/mL (≈ 19.4 µM) |
| Cc1cccc(-c2nn(-c3ccc([N+](=O)[O-])cc3[N+](=O)[O-])cc2/C=N/NC(=N)N)c1 | 4 µg/mL (≈ 9.79 µM) |
| COc1cccc(-c2nn(-c3ccc([N+](=O)[O-])cc3[N+](=O)[O-])cc2/C=N/NC(=N)N)c1 | 8 µg/mL (≈ 18.9 µM) |

What follows are compounds tested on Escherichia coli (assay: Ratio of moxifloxacin MIC to compound MIC for Escherichia coli CCARM 1356 after 24 hrs by two-fold serial dilution method). Conditions: not given.
Format: functional

| Structure (SMILES) | Ratio |
| --- | --- |
| N=C(N)N/N=C/c1cn(-c2ccc([N+](=O)[O-])cc2[N+](=O)[O-])nc1-c1ccc(F)cc1 | 16 |
| Cc1cccc(-c2nn(-c3ccc([N+](=O)[O-])cc3[N+](=O)[O-])cc2/C=N/NC(=N)N)c1 | 16 |
| COc1cccc(-c2nn(-c3ccc([N+](=O)[O-])cc3[N+](=O)[O-])cc2/C=N/NC(=N)N)c1 | 16 |

These compounds were tested on Candida albicans (assay: Antifungal activity against Candida albicans 7535 by two-fold serial dilution method). Conditions: not given.
Format: functional

| Structure (SMILES) | MIC |
| --- | --- |
| N=C(N)N/N=C/c1cn(-c2ccc([N+](=O)[O-])cc2[N+](=O)[O-])nc1-c1ccc(F)cc1 | 2 µg/mL (≈ 4.85 µM) |
| Cc1cccc(-c2nn(-c3ccc([N+](=O)[O-])cc3[N+](=O)[O-])cc2/C=N/NC(=N)N)c1 | 2 µg/mL (≈ 4.9 µM) |
| COc1cccc(-c2nn(-c3ccc([N+](=O)[O-])cc3[N+](=O)[O-])cc2/C=N/NC(=N)N)c1 | 2 µg/mL (≈ 4.71 µM) |

The compounds below were run on Salmonella typhimurium (assay: Antibacterial activity against Salmonella typhimurium 2421 after 24 hrs by two-fold serial dilution method). Conditions: Salmonella enterica, 2421, 24 h.
Format: functional, Salmonella enterica subsp. enterica serovar Typhimurium
In short: as §2

| Structure (SMILES) | MIC |
| --- | --- |
| N=C(N)N/N=C/c1cn(-c2ccc([N+](=O)[O-])cc2[N+](=O)[O-])nc1-c1ccc(F)cc1 | 8 µg/mL (≈ 19.4 µM) |
| Cc1cccc(-c2nn(-c3ccc([N+](=O)[O-])cc3[N+](=O)[O-])cc2/C=N/NC(=N)N)c1 | 8 µg/mL (≈ 19.6 µM) |
| COc1cccc(-c2nn(-c3ccc([N+](=O)[O-])cc3[N+](=O)[O-])cc2/C=N/NC(=N)N)c1 | 8 µg/mL (≈ 18.9 µM) |

The compounds below were run on Staphylococcus aureus (assay: Antibacterial activity against Staphylococcus aureus 503 after 24 hrs by two-fold serial dilution method). Conditions: Staphylococcus aureus, 503, 24 h.
Format: functional
In short: as §1

| Structure (SMILES) | MIC |
| --- | --- |
| N=C(N)N/N=C/c1cn(-c2ccc([N+](=O)[O-])cc2[N+](=O)[O-])nc1-c1ccc(F)cc1 | 4 µg/mL (≈ 9.7 µM) |
| Cc1cccc(-c2nn(-c3ccc([N+](=O)[O-])cc3[N+](=O)[O-])cc2/C=N/NC(=N)N)c1 | 2 µg/mL (≈ 4.9 µM) |
| COc1cccc(-c2nn(-c3ccc([N+](=O)[O-])cc3[N+](=O)[O-])cc2/C=N/NC(=N)N)c1 | 4 µg/mL (≈ 9.43 µM) |

These compounds were tested on Pseudomonas aeruginosa (assay: Antibacterial activity against Pseudomonas aeruginosa 2742 after 24 hrs by two-fold serial dilution method). Conditions: Pseudomonas aeruginosa, 2742, 24 h.
Format: functional
In short: as §2

| Structure (SMILES) | MIC |
| --- | --- |
| N=C(N)N/N=C/c1cn(-c2ccc([N+](=O)[O-])cc2[N+](=O)[O-])nc1-c1ccc(F)cc1 | > 64 µg/mL |
| Cc1cccc(-c2nn(-c3ccc([N+](=O)[O-])cc3[N+](=O)[O-])cc2/C=N/NC(=N)N)c1 | > 64 µg/mL |
| COc1cccc(-c2nn(-c3ccc([N+](=O)[O-])cc3[N+](=O)[O-])cc2/C=N/NC(=N)N)c1 | > 64 µg/mL |

The compounds below were run on Escherichia coli (assay: Antibacterial activity against Escherichia coli KCTC 1924 after 24 hrs by two-fold serial dilution method). Conditions: KCTC 1924, 24 h.
Format: functional
In short: as §2

| Structure (SMILES) | MIC |
| --- | --- |
| N=C(N)N/N=C/c1cn(-c2ccc([N+](=O)[O-])cc2[N+](=O)[O-])nc1-c1ccc(F)cc1 | 4 µg/mL (≈ 9.7 µM) |
| Cc1cccc(-c2nn(-c3ccc([N+](=O)[O-])cc3[N+](=O)[O-])cc2/C=N/NC(=N)N)c1 | 2 µg/mL (≈ 4.9 µM) |
| COc1cccc(-c2nn(-c3ccc([N+](=O)[O-])cc3[N+](=O)[O-])cc2/C=N/NC(=N)N)c1 | 4 µg/mL (≈ 9.43 µM) |
